Measurements published in ChEMBL document CHEMBL1136789, “Synthesis and biological evaluation of new 2-(4,5-dihydro-1H-imidazol-2-yl)-3,4-dihydro-2H-1,4-benzoxazine derivatives” (J Med Chem, 2003).

How the values were obtained:
Rattus norvegicus [1] = experiment: Effect after 25 mg/kg, po, on heart rate in conscious spontaneously hypertensive rats; format: functional
How it was run: (§1)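 Studied conscious 24 h after surgery. Dosed by oral gavage after ≥40 min stabilisation, n=6/group. Vehicle 0.5% carboxymethylcellulose, 5 mL/kg. MAP and HR recorded over 24 h. Output is the maximal change from baseline (mmHg, bpm, %). Repeated-measures ANOVA with Dunnett's tests.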

[2] = In vitro alpha-2 adrenergic receptor binding affinity was determined on calf frontal cortex membrane preparation; format: tissue-based, Bos taurus
[3] = biological target: T1, Alpha-1A adrenergic receptor (Bos taurus, UniProt P18130); experiment: In Vitro Alpha-1 adrenergic receptor binding affinity on calf frontal cortex membrane preparation; format: tissue-based
T1 sequence (P18130 whole entry): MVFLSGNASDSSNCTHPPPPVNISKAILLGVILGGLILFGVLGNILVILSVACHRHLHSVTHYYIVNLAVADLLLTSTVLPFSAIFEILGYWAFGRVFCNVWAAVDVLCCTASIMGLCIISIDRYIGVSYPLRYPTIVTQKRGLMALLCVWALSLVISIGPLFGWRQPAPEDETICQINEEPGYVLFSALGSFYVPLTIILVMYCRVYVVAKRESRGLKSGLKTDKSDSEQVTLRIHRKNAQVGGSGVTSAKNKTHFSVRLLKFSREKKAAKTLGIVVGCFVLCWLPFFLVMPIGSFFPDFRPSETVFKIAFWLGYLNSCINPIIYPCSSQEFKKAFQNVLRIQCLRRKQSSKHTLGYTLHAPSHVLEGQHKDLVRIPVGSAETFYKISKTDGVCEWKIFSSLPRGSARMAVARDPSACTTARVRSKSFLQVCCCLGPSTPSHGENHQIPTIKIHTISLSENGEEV
How it was run: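 Calf frontal cortex membranes (0.5 mg protein/mL) incubated 40 min at 25 °C with 0.5 nM [3H]prazosin in 50 mM phosphate buffer with 10 mM MgCl2. Competitors at 10^-9 to 10^-4 M. Nonspecific binding set with 10 µM phentolamine. Stopped by rapid vacuum filtration through glass fibre filters, then washed three times with ice-cold buffer. Ki reported.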

Rattus norvegicus [4] = experiment: Effect at (25 mg/kg, ip) on heart rate in anesthetized spontaneously hypertensive rats; format: functional
How it was run: (§2)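 Adult male SHR anaesthetised with sodium pentobarbital 50 mg/kg ip, left carotid catheter filled with heparinised saline. BP and HR (HR from pulse pressure) stabilised ≥40 min before a single ip dose, n=6/group. Vehicle 0.5% carboxymethylcellulose in water, 2.5 mL/kg. Recorded over 90 min. Output is the maximal change in MAP (mmHg) and HR (bpm) from pre-dose baseline, also as %. Repeated-measures ANOVA with Dunnett's tests.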

Rattus norvegicus [5] = experiment: Effect (25 mg/kg ip) on mean arterial blood pressure in anesthetized spontaneously hypertensive rats; format: functional; how it was run: as §2
Rattus norvegicus [6] = experiment: Effect after 25 mg/kg, po, on mean arterial blood pressure in conscious spontaneously hypertensive rats; format: functional; how it was run: as §1
Rattus norvegicus [7] = experiment: Effect (25 mg/kg ip) on heart rate in anesthetized spontaneously hypertensive rats; format: functional; how it was run: as §2

CN1CC(C2=NCCN2)Oc2ccccc21 (stereo not given)
Max delta HR (Rattus norvegicus [1]): -97 beats min-1 | Variation (Rattus norvegicus [1]): -26% | Ki [2]: 74 nM | Ki [3]: 1100 nM | Max delta HR (Rattus norvegicus [4]): -148 beats min-1 | Max delta MAP (Rattus norvegicus [5]): -36 mmHg | Variation (Rattus norvegicus [5]): -21% | Max delta MAP (Rattus norvegicus [6]): -65 mmHg | Variation (Rattus norvegicus [6]): -36% | Variation (Rattus norvegicus [7]): -44%
